The source made the active and inactive calls. The rule behind the calls is not given here.

One assay concerns the target Internal ribosome entry site (IRES). Description: Binding affinity to cyanine dye-labeled HCV IRES subdomain 2a RNA by FRET assay in presence of Mg2+. Set-up: species or system Hepacivirus hominis.
Conditions: not given
In a few lines:
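Binding to IIa RNA measured by triplicate titration in a FRET assay that tracks ligand-induced conformational capture of the dye-labeled RNA. EC50 taken from a single-site dose-response fit to the titration data, with standard error from the triplicates.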
In the case of `CN(C)c1cccc(-n2c(N)nc3ccc(Nc4cccnc4)cc32)c1`, the 50% effective concentration (EC50) was 74 µM.

Consider `CN(C)c1cccc(-n2c(N)nc3ccc(Nc4ccncc4)cc32)c1`, for which the concentration giving a half-maximal response (EC50) is 100 µM.

For `CC(=O)Nc1nc2cc(OCCN(C)C)ccc2n1-c1ccccc1`, the concentration giving a half-maximal response (EC50) worked out at 100 µM.

`CN(C)CCCOc1ccc2c(c1)nc(NC(=O)c1ccccc1)n2-c1ccccc1`: the EC50 was above 500 µM.

On to `CN(C)CCCn1c(N)nc2cccc(-c3cccc(N(C)C)c3)c21`, for which the 50% effective concentration (EC50) amounted to 290 µM.

In the case of `CN(C)CCCn1c(N)nc2ccc(Nc3ccncc3)cc21`, the half-maximal effective concentration (EC50) came out at 160 µM.

Turning to `CN(C)CCCn1c(N)nc2ccc(Nc3cccnc3)cc21`, the EC50 was determined as 160 µM.

Turning to `CN(C)CCCOc1ccc2c(c1)nc(N)n2-c1ccc(N(C)C)cc1`, the EC50 came to 95 µM.

For `CC(=O)Nc1nc2cc(OCCCN(C)C)ccc2n1-c1ccccc1`, the 50% effective concentration (EC50) stood at 210 µM.

For the compound `CN(C)CCOc1ccc2c(c1)nc(NC(=O)c1ccccc1)n2-c1ccccc1`, the concentration giving a half-maximal response (EC50) is above 500 µM.

Consider `CN(C)CCCOc1ccc2nc(N)n(-c3cccc(N(C)C)c3)c2c1`, for which the concentration for a half-maximal effect (EC50) turned out to be 120 µM.

Another assay concerns Internal ribosome entry site (IRES). Description: Non-specific binding affinity to cyanine dye-labeled HCV IRES subdomain 2a RNA assessed as precipitation of dye labeled RNA at 50 to 100 uM by FRET assay in presence of Mg2+. Particulars: Hepacivirus hominis.
Take `CN(C)CCCOc1ccc2c(c1)nc(O)n2-c1ccccc1`: the result was Active.

As to `CN(C)CCOc1ccc2c(c1)nc(O)n2-c1ccccc1`, the result was Active.

Regarding `CN(C)CCCOc1ccc2c(c1)nc(NC(=O)c1ccccc1)n2-c1ccc(N(C)C)cc1`, the result was Active.

Take `CN(C)CCCOc1ccc2nc(O)n(-c3ccc(N(C)C)cc3)c2c1`: the result was Active.

The values are drawn from ChEMBL document CHEMBL3297732, “Aryl-substituted aminobenzimidazoles targeting the hepatitis C virus internal ribosome entry site” (Bioorg Med Chem Lett, 2014).
